Experimental data: ChEMBL document CHEMBL2412955, “Synthesis and antibacterial activities of N-substituted-glycinyl 1H-1,2,3-triazolyl oxazolidinones” (2013)
In brackets after ≈: the same amount, converted by molar mass.

Experiments:
Format in all cases: functional
Streptococcus pneumoniae [1] = test: Ratio of linezolid MIC to compound MIC for penicillin-resistant Streptococcus pneumoniae
Streptococcus pneumoniae [2] = test: Ratio of PH084 MIC to compound MIC for penicillin-resistant Streptococcus pneumoniae
Moraxella catarrhalis [3] = test: Antibacterial activity against Moraxella catarrhalis clinical isolate 255 after 18 hrs by NCCLS agar dilution method; details: clinical isolate 255, 18 h
How it was run: (§1)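 NCCLS agar dilution on Mueller-Hinton agar with 5% sheep blood added to support growth. Drug dilutions 0.12–64 µg/ml. Test agents in 80% DMSO in water, linezolid in 40% water in ethanol. Final inoculum 10^7 CFU/ml, 18 h at 35 °C. MIC read as the lowest concentration with no visible growth.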

Staphylococcus [4] = test: Ratio of PH027 MIC to compound MIC for methicillin-susceptible coagulase-negative Staphylococcus
Moraxella catarrhalis [5] = test: Antibacterial activity against Moraxella catarrhalis clinical isolate 112 after 18 hrs by NCCLS agar dilution method; details: clinical isolate 112, 18 h; how it was run: as §1
Enterococcus [6] = test: Ratio of PH027 MIC to compound MIC for vancomycin-susceptible Enterococcus
Staphylococcus aureus [7] = test: Ratio of PH084 MIC to compound MIC for methicillin-susceptible Staphylococcus aureus
Enterococcus [8] = test: Ratio of PH084 MIC to compound MIC for vancomycin-susceptible Enterococcus
Staphylococcus [9] = test: Antibacterial activity against methicillin-resistant coagulase-negative Staphylococcus after 18 hrs by NCCLS agar dilution method
How it was run: (§2)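 Clinical isolates were tested by agar dilution on Mueller-Hinton agar with drug dilutions from 0.12 to 64 µg/ml. Test compounds were dissolved in 80% DMSO in water. Final inoculum was 10^7 CFU/ml, incubated at 35 °C for 18 h. MIC was the lowest concentration inhibiting visible growth.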

Moraxella catarrhalis [10] = test: Antibacterial activity against Moraxella catarrhalis clinical isolate 36 after 18 hrs by NCCLS agar dilution method; details: clinical isolate 36, 18 h; how it was run: as §1
Moraxella catarrhalis [11] = test: Antibacterial activity against Moraxella catarrhalis clinical isolate 2824 after 18 hrs by NCCLS agar dilution method; details: clinical isolate 2824, 18 h; how it was run: as §1
Enterococcus [12] = test: Antibacterial activity against vancomycin-susceptible Enterococcus after 18 hrs by NCCLS agar dilution method; how it was run: as §2
Streptococcus pneumoniae [13] = test: Ratio of PH027 MIC to compound MIC for penicillin-resistant Streptococcus pneumoniae
Enterococcus [14] = test: Ratio of linezolid MIC to compound MIC for vancomycin-susceptible Enterococcus
Staphylococcus aureus [15] = test: Antibacterial activity against Staphylococcus aureus ATCC 25923 after 18 hrs by NCCLS agar dilution method; details: ATCC 25923, 18 h
How it was run: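 Plain Mueller-Hinton agar, agar dilution per NCCLS, concentrations 0.12–64 µg/ml. Test agents in 80% DMSO in water, linezolid in 40% water in ethanol, vancomycin in water. Final inoculum 10^7 CFU/ml, 35 °C for 18 h. MIC = lowest concentration inhibiting visible growth.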

Streptococcus pneumoniae [16] = test: Antibacterial activity against penicillin-resistant Streptococcus pneumoniae after 18 hrs by NCCLS agar dilution method
How it was run: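 Agar dilution was run on Mueller-Hinton agar supplemented with 5% sheep blood, with drug dilutions from 0.12 to 64 µg/ml. Test compounds were dissolved in 80% DMSO in water. Final inoculum was 10^7 CFU/ml, incubated at 35 °C for 18 h. MIC was the lowest concentration preventing visible growth.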

Moraxella catarrhalis [17] = test: Antibacterial activity against Moraxella catarrhalis clinical isolate 138 after 18 hrs by NCCLS agar dilution method; details: clinical isolate 138, 18 h; how it was run: as §1
Escherichia coli = test: Antibacterial activity against Escherichia coli ATCC 25922 after 18 hrs by NCCLS agar dilution method; details: ATCC 25922, 18 h
How it was run: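 Agar dilution per NCCLS on Mueller-Hinton agar, drug dilutions 0.12–64 µg/ml. Linezolid dissolved in 40% water in ethanol, vancomycin in water, test agents in 80% DMSO in water. Inoculum 10^7 CFU/ml (final), incubated 35 °C for 18 h. MIC is the lowest concentration preventing visible growth.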

Moraxella catarrhalis [18] = test: Antibacterial activity against Moraxella catarrhalis ATCC 8176 after 18 hrs by NCCLS agar dilution method; details: ATCC 8176, 18 h; how it was run: as §1
Staphylococcus aureus [19] = test: Antibacterial activity against methicillin-resistant Staphylococcus aureus after 18 hrs by NCCLS agar dilution method; how it was run: as §2
Moraxella catarrhalis [20] = test: Antibacterial activity against Moraxella catarrhalis clinical isolate 1 after 18 hrs by NCCLS agar dilution method; details: clinical isolate 1, 18 h; how it was run: as §1
Moraxella catarrhalis [21] = test: Ratio of linezolid MIC to compound MIC for Moraxella catarrhalis ATCC 8176
Staphylococcus [22] = test: Ratio of linezolid MIC to compound MIC for methicillin-susceptible coagulase-negative Staphylococcus
Moraxella catarrhalis [23] = test: Antibacterial activity against Moraxella catarrhalis clinical isolate 125 after 18 hrs by NCCLS agar dilution method; details: clinical isolate 125, 18 h; how it was run: as §1
Staphylococcus aureus [24] = test: Ratio of PH027 MIC to compound MIC for methicillin-susceptible Staphylococcus aureus
Moraxella catarrhalis [25] = test: Antibacterial activity against Moraxella catarrhalis clinical isolate 3447 after 18 hrs by NCCLS agar dilution method; details: clinical isolate 3447, 18 h; how it was run: as §1
Staphylococcus aureus [26] = test: Ratio of linezolid MIC to compound MIC for methicillin-susceptible Staphylococcus aureus
Staphylococcus aureus [27] = test: Antibacterial activity against methicillin-susceptible Staphylococcus aureus after 18 hrs by NCCLS agar dilution method; how it was run: as §2
Enterococcus [28] = test: Antibacterial activity against vancomycin-resistant Enterococcus after 18 hrs by NCCLS agar dilution method; how it was run: as §2
Haemophilus influenzae = test: Antibacterial activity against Haemophilus influenzae ATCC 49247 after 18 hrs by NCCLS agar dilution method; details: ATCC 49247, 18 h; how it was run: as §1
Staphylococcus aureus [29] = test: Antibacterial activity against Staphylococcus aureus ATCC 25923 after 18 hrs by […] in presence of human plasma; details: ATCC 25923, Plasma
How it was run: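 To gauge plasma protein binding and/or plasma instability, MIC was determined in Mueller-Hinton broth containing 50% human plasma. Linezolid served as a reference agent. Ratio compares this MIC with the MIC obtained without plasma.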

Staphylococcus [30] = test: Antibacterial activity against methicillin-susceptible coagulase-negative Staphylococcus after 18 hrs by NCCLS agar dilution method; how it was run: as §2
Staphylococcus [31] = test: Ratio of PH084 MIC to compound MIC for methicillin-susceptible coagulase-negative Staphylococcus

In the case of `O=C(NCC(=O)N1CCN(c2ccc(N3C[C@H](Cn4ccnn4)OC3=O)cc2F)CC1)c1ccc([N+](=O)[O-])o1`, the Ratio (Streptococcus pneumoniae [1]) is reported as 4, the Ratio (Streptococcus pneumoniae [2]) is reported as 4 and the MIC (Moraxella catarrhalis [3]) is reported as 1 µg/mL (≈ 1.84 µM). The Ratio (Staphylococcus [4]) was 4, the MIC (Moraxella catarrhalis [5]) was 1 µg/mL (≈ 1.84 µM) and the Ratio (Enterococcus [6]) was 4. It also gave a Ratio (Staphylococcus aureus [7]) of 4, a Ratio (Enterococcus [8]) of 4 and an MIC (Staphylococcus [9]) of 0.06 µg/mL (≈ 0.111 µM). It also gave an MIC (Moraxella catarrhalis [10]) of 1 µg/mL (≈ 1.84 µM), an MIC (Moraxella catarrhalis [11]) of 1 µg/mL (≈ 1.84 µM) and an MIC (Enterococcus [12]) of 0.25 µg/mL (≈ 0.461 µM). It also gave a Ratio (Streptococcus pneumoniae [13]) of 4, a Ratio (Enterococcus [14]) of 4 and an MIC (Staphylococcus aureus [15]) of less than 0.25 µg/mL. It also gave an MIC (Streptococcus pneumoniae [16]) of less than 0.25 µg/mL, an MIC (Moraxella catarrhalis [17]) of 1 µg/mL (≈ 1.84 µM) and an MIC (Escherichia coli) greater than 64 µg/mL. The MIC (Moraxella catarrhalis [18]) was 1 µg/mL (≈ 1.84 µM), the MIC (Staphylococcus aureus [19]) was 0.06 µg/mL (≈ 0.111 µM) and the MIC (Moraxella catarrhalis [20]) was 1 µg/mL (≈ 1.84 µM). It also gave a Ratio (Moraxella catarrhalis [21]) of 8, a Ratio (Staphylococcus [22]) of 4 and an MIC (Moraxella catarrhalis [23]) of 1 µg/mL (≈ 1.84 µM). For the same compound, the Ratio (Staphylococcus aureus [24]) was 4, the MIC (Moraxella catarrhalis [25]) was 1 µg/mL (≈ 1.84 µM) and the Ratio (Staphylococcus aureus [26]) was 4. The MIC (Staphylococcus aureus [27]) was 0.06 µg/mL (≈ 0.111 µM), the MIC (Enterococcus [28]) was 0.25 µg/mL (≈ 0.461 µM) and the MIC (Haemophilus influenzae) was 8 µg/mL (≈ 14.7 µM). The MIC (Staphylococcus aureus [29]) was less than 0.25 µg/mL, the MIC (Staphylococcus [30]) was 0.06 µg/mL (≈ 0.111 µM) and the Ratio (Staphylococcus [31]) was 4.
For `Cc1cn(C[C@H]2CN(c3ccc(N4CCN(C(=O)CNC(=O)c5ccc([N+](=O)[O-])o5)CC4)c(F)c3)C(=O)O2)nn1`, the Ratio (Streptococcus pneumoniae [1]) was 4, the Ratio (Streptococcus pneumoniae [2]) was 4 and the MIC (Moraxella catarrhalis [3]) was 1 µg/mL (≈ 1.8 µM). It also gave a Ratio (Staphylococcus [4]) of 4, an MIC (Moraxella catarrhalis [5]) of 1 µg/mL (≈ 1.8 µM) and a Ratio (Enterococcus [6]) of 4. It also gave a Ratio (Staphylococcus aureus [7]) of 4, a Ratio (Enterococcus [8]) of 4 and an MIC (Staphylococcus [9]) of 0.06 µg/mL (≈ 0.108 µM). The MIC (Moraxella catarrhalis [10]) was 1 µg/mL (≈ 1.8 µM), the MIC (Moraxella catarrhalis [11]) was 1 µg/mL (≈ 1.8 µM) and the MIC (Enterococcus [12]) was 0.25 µg/mL (≈ 0.449 µM). The Ratio (Streptococcus pneumoniae [13]) was 4, the Ratio (Enterococcus [14]) was 4 and the MIC (Staphylococcus aureus [15]) was less than 0.25 µg/mL. For the same compound, the MIC (Streptococcus pneumoniae [16]) was less than 0.25 µg/mL, the MIC (Moraxella catarrhalis [17]) was 1 µg/mL (≈ 1.8 µM) and the MIC (Escherichia coli) was 16 µg/mL (≈ 28.8 µM). The MIC (Moraxella catarrhalis [18]) was 0.5 µg/mL (≈ 0.898 µM), the MIC (Staphylococcus aureus [19]) was 0.06 µg/mL (≈ 0.108 µM) and the MIC (Moraxella catarrhalis [20]) was 1 µg/mL (≈ 1.8 µM). The Ratio (Moraxella catarrhalis [21]) was 16, the Ratio (Staphylococcus [22]) was 4 and the MIC (Moraxella catarrhalis [23]) was 1 µg/mL (≈ 1.8 µM). For the same compound, the Ratio (Staphylococcus aureus [24]) was 4, the MIC (Moraxella catarrhalis [25]) was 1 µg/mL (≈ 1.8 µM) and the Ratio (Staphylococcus aureus [26]) was 4. For the same compound, the MIC (Staphylococcus aureus [27]) was 0.06 µg/mL (≈ 0.108 µM), the MIC (Enterococcus [28]) was 0.5 µg/mL (≈ 0.898 µM) and the MIC (Haemophilus influenzae) was 2 µg/mL (≈ 3.59 µM). The MIC (Staphylococcus aureus [29]) was less than 0.25 µg/mL, the MIC (Staphylococcus [30]) was 0.06 µg/mL (≈ 0.108 µM) and the Ratio (Staphylococcus [31]) was 4.
